The source made the active and inactive calls. No cut-off for these calls is given here.
What was measured:
[1] = Inhibition of full length HIV RT-RNase H activity using 18-nucleotide 3'-fluorescein-labeled RNA/5'-dabsyl-labeled DNA hybrid as substrate; design: species or system Human immunodeficiency virus
Summary of the method: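 Duplex substrate reports random internal RNA cleavage. A known RNase H inhibitor served as positive control. IC50 is the concentration giving 50% inhibition, reported as the mean of two or three independent experiments.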

[2] = tested on: Human immunodeficiency virus 1; experiment: Antiviral activity against HIV1 3B infected in human CEM-SS cells assessed as inhibition of viral-induced cytopathic effect at 10 uM by colorimetric method; format: functional, cell-based
Summary of the method: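 CEM-SS cells were mixed with HIV-1 IIIB and test compound at 10 µM and incubated 6 days. Virus was pre-titered so that virus control wells lost 70 to 95% of cell viability. Each plate had cell-only, virus, compound toxicity and compound colorimetric control wells. Protection from virus-induced cytopathic effect was read colorimetrically.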

[3] = Inhibition of full length HIV reverse transcriptase polymerase activity; design: species or system Human immunodeficiency virus
Summary of the method: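 RT was pre-incubated with primer-template duplex before compound was tested. The IC50 is the concentration giving 50% inhibition. It is reported as mean ± SD from three independent experiments for some analogues, and as the mean of two independent experiments for others.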

SMILES | IC50 [1] [µM] | Activity [2] | IC50 [3] [µM]
O=C1Cc2cc(-c3cccc4c3sc3ccccc34)ccc2C(=O)N1O | 1.8 | inactive | 1.6
O=C1Cc2cc(-c3csc4ccccc34)ccc2C(=O)N1O | 1.1 | inactive | 1.3
O=C1Cc2cc(-c3cc4ccccc4o3)ccc2C(=O)N1O | 1.1 | inactive | 1.5
COc1cc2c(cc1-c1ccco1)CC(=O)N(O)C2=O | 1.6 | inactive | 6.2
O=C1Cc2cc(-c3ccc4c(c3)OCO4)ccc2C(=O)N1O | 1.2 | inactive | 1.7
O=C1Cc2cc(-c3ccoc3)ccc2C(=O)N1O | 1.4 | inactive | 2
COc1cc2c(cc1-c1ccc(F)cc1)CC(=O)N(O)C2=O | 1.4 | inactive | 3.7
O=C1Cc2cc(-c3ccc(F)c(F)c3)ccc2C(=O)N1O | 1.3 | inactive | 2.1
O=C1Cc2ccc(-c3ccco3)cc2C(=O)N1O | 1.2 | inactive | 1.3
O=C(Cc1ccc(F)cc1)Nc1ccc2c(c1)CC(=O)N(O)C2=O | 0.3 | inactive | 1.7
O=C1Cc2c(cccc2-c2ccccc2)C(=O)N1O | 1.4 | inactive | > 25
O=C(Nc1ccc2c(c1)CC(=O)N(O)C2=O)c1ccccc1 | 0.2 | inactive | 0.4
O=C(Cc1ccccc1)Nc1ccc2c(c1)CC(=O)N(O)C2=O | 0.2 | inactive | 1.4
Cc1ccc(Cc2cccc3c2CC(=O)N(O)C3=O)cc1 | 1 | inactive | 8
O=C1Cc2ccc(I)cc2C(=O)N1O | 1.4 | inactive | 1.9
O=C1Cc2cc(-c3cccs3)ccc2C(=O)N1O | 1.7 | inactive | 1.7
COc1cc2c(cc1-c1ccc(F)cc1F)CC(=O)N(O)C2=O | 1.6 | inactive | 2.9
O=C1Cc2c(Cc3ccc(F)cc3F)cccc2C(=O)N1O | 0.82 | inactive | 9.3
COc1cc2c(cc1-c1ccccc1)CC(=O)N(O)C2=O | 1.3 | inactive | 8.1
O=C1Cc2ccc(-c3cccs3)cc2C(=O)N1O | 1.7 | inactive | 2.5
O=C1Cc2c(cccc2-c2ccc(F)cc2F)C(=O)N1O | 1.5 | inactive | 25
O=C1Cc2c(Cc3ccc(C(F)(F)F)cc3)cccc2C(=O)N1O | 0.83 | inactive | 7.4
O=C1Cc2ccc(-c3cc4ccccc4o3)cc2C(=O)N1O | 0.9 | inactive | 1.6
O=C(Nc1ccc2c(c1)CC(=O)N(O)C2=O)c1ccc(F)cc1 | 0.2 | inactive | 0.8
O=C1Cc2c(cccc2-c2ccco2)C(=O)N1O | 2 | inactive | 2.1
O=C1Cc2cc(-c3ccco3)ccc2C(=O)N1O | 1.1 | inactive | 1.5
O=C1Cc2ccc(-c3ccc(F)c(F)c3)cc2C(=O)N1O | 2 | inactive | 2.8
O=C1Cc2c(Cc3ccc(Br)cc3)cccc2C(=O)N1O | 0.6 | inactive | 1.4

From ChEMBL document CHEMBL4033629, “Synthesis, biological evaluation and molecular modeling of 2-Hydroxyisoquinoline-1,3-dione analogues as inhibitors of HIV reverse transcriptase associated ribonuclease H and polymerase” (Eur J Med Chem, 2017)
